Like-named read-outs stand apart in the source and are kept apart here.
Experiments:
[1] = target: T1, E91K/K116E variant of IYD (Haliscomenobacter hydrossis, UniProt F4KU78, E91K/K116E); experiment: Affinity of ligands to E91K/K116E variant of IYD; format: binding
[2] = target: T2, trypsin from bovine pancreas (Bos taurus, UniProt P00760); experiment: Potential inhibition of trypsin by ligands of IYD; format: biochemical; settings: DL-BAPNA as substrate; for inhibition of trypsin: ligand at concentration saturating IYD
T2 sequence (P00760 24-246): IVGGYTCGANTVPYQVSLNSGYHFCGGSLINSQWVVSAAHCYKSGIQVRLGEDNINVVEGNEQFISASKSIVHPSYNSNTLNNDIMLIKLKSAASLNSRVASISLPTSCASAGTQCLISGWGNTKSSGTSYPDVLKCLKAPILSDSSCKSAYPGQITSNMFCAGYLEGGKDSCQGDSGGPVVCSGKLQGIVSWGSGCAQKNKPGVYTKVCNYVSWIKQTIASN
How it was run: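 4-Nitroaniline formation read at 405 nm (ε = 9920 M⁻¹cm⁻¹) every 15 s for 5 min. Rate taken by linear regression over the first 2 min. Repeated independently twice.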

[3] = target: T3, IYD from Haliscomenobacter hydrossis (Haliscomenobacter hydrossis, UniProt F4KU78); settings: for fold change in t1/2: relative to IYD without ligand (10 min); for protection of IYD against trypsin: fluorinated ligands, saturating concentration; for fold increase in t1/2: O2N ligands, relative to IYD without ligand
T3 sequence (F4KU78 1-222): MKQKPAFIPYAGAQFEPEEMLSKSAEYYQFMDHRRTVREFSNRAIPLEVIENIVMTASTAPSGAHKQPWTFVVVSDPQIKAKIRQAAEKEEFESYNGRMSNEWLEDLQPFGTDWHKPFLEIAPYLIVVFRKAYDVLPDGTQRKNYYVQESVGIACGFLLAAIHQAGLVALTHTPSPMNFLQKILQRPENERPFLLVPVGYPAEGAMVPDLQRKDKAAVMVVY

[4] = target: T1, E91K/K116E variant of IYD; experiment: Catalytic dehalogenation by E91K/K116E variant of IYD; format: biochemical
[5] = target: T3, IYD from Haliscomenobacter hydrossis; experiment: biochemical; format: binding
[6] = target: T1, E91K/K116E variant of IYD; experiment: Limited proteolysis of E91K/K116E variant of IYD by trypsin; settings: relative to absence of ligands
[7] = target: T3, IYD from Haliscomenobacter hydrossis; experiment: Redox titration of IYD in the presence of substrate analogues; settings: for formation of FMNsq during reductive titration: saturating ligand, anaerobic, pH 7.4, 25 °C; for two-electron potential of IYD: in presence of ligand, −200 mV in absence of ligands
[8] = target: T3, IYD from Haliscomenobacter hydrossis; experiment: Catalytic deiodination; format: biochemical; settings: for kcat (s^−1) × 10^−2 / Km: deiodination, 100 mM potassium phosphate pH 7.4, 25 °C
[9] = target: T3, IYD from Haliscomenobacter hydrossis; settings: IYD with FMNox; ref Kozyryev et al.[26]; cited from earlier work
[10] = target: T3, IYD from Haliscomenobacter hydrossis; settings: deiodination; ref Kozyryev et al.[26]; cited from earlier work
[11] = target: T3, IYD from Haliscomenobacter hydrossis; format: biochemical; settings: equimolar concentrations of substrate, anaerobic
Catalytic deiodination [12] = substrate: N[C@H](Cc1ccc(O)c(I)c1)C(=O)O; experiment: Catalytic deiodination; format: biochemical, Haliscomenobacter hydrossis; settings: other: deiodination, 100 mM potassium phosphate pH 7.4, 25 °C
Catalytic deiodination [13] = substrate: O=C(O)[C@@H](O)Cc1ccc(O)c(I)c1; experiment: Catalytic deiodination; format: biochemical, Haliscomenobacter hydrossis; settings: other: deiodination, 100 mM potassium phosphate pH 7.4, 25 °C
[14] = IYD with FMNox, 110 mM potassium phosphate pH 7.4, 25 °C

N[C@H](Cc1ccc(O)c(I)c1)C(=O)O [D-I-Tyr, D-3-iodotyrosine]
Kd [1]: 200 ± 30 µM
inhibition of trypsin [2]: mild inhibitor of trypsin
fold change in t1/2 [3]: 0.62
catalytic dehalogenation [4]: No catalytic dehalogenation could be detected
Kd [5]: 270 ± 15 µM
protection of variant from trypsin [6]: over a twofold protection

N[C@@H](Cc1ccc(O)c(F)c1)C(=O)O [F-Tyr, L-3-fluorotyrosine, reference compound]
formation of FMNsq during reductive titration [7]: consistent with the neutral form of FMNsq
Kd [5]: 97 ± 3 µM
decrease in affinity relative to I-Tyr ([5]; IYD with FMNox): more than 10 fold

NCCc1ccc(O)c(F)c1 [F-tyramine]
two-electron potential of IYD [7]: −225 mV
formation of FMNsq during reductive titration [7]: not detected
inhibition of trypsin [2]: inhibited trypsin
protection of IYD against trypsin [3]: protected IYD against trypsin
Kd [5, 14]: 730 ± 140 µM

NC(=O)[C@@H](N)Cc1ccc(O)c(F)c1 [F-tyrosinamide]
two-electron potential of IYD [7]: −236 mV
formation of FMNsq during reductive titration [7]: not detected
protection of IYD against trypsin [3]: protected IYD against trypsin
Kd [5, 14]: 77 ± 3 µM

O=C(O)[C@@H](O)Cc1ccc(O)c(I)c1 [I-HPLA, (S)-3-(4-hydroxy-3-iodophenyl)lactic acid]
Kd [5]: > 3000 µM

O=C(O)CCc1ccc(O)c(I)c1 [I-HPPA, 3-(4-hydroxy-3-iodophenyl)propanoic acid]
kcat (s^−1) × 10^−2 [8]: <9.3 × 10^−3^e s^−1 × 10^−2
kcat as percentage of that for I-Tyr ([8]; set by detection limit of deiodinated product HPPA): ≤ 0.015%
Kd [5]: > 4000 µM
decrease in affinity relative to I-Tyr ([5]; IYD with FMNox): at least 700 fold

N[C@@H](Cc1ccc(O)c(I)c1)C(=O)O [I-Tyr, L-3-iodotyrosine, reference compound]
Kd [1]: 85 ± 14 µM
Kd [9]: 5.7 ± 0.4 µM
inhibition of trypsin [2]: not due to general inhibition of trypsin
Km [10]: 49 ± 10 µM
kcat (s^−1) × 10^−2 [10]: 60 ± 0.5 s^−1 × 10^−2
fold change in t1/2 [3]: 2.2
catalytic dehalogenation [4]: No catalytic dehalogenation could be detected
protection of variant from trypsin [6]: over a twofold protection

NCCc1ccc(O)c(I)c1 [I-tyramine]
decrease in kcat for dehalogenation relative to I-Tyr [8]: more than 30 fold
decrease in kcat/Km of dehalogenation relative to I-Tyr [8]: more than 900 fold
Km [8]: 1470 ± 450 µM
kcat (s^−1) × 10^−2 [8]: 1.8 ± 0.3 s^−1 × 10^−2
fold change in t1/2 [3]: 2.7
Kd [5, 14]: 99 ± 10 µM

NC(=O)C(N)Cc1ccc(O)c(I)c1 (stereo not shown) [I-tyrosinamide]
decrease in kcat for dehalogenation relative to I-Tyr [8]: more than 30 fold
decrease in kcat/Km of dehalogenation relative to I-Tyr [8]: more than 900 fold
Km [8]: 2410 ± 410 µM
kcat (s^−1) × 10^−2 [8]: 1.7 ± 0.2 s^−1 × 10^−2
fold change in t1/2 [3]: 2.7
Kd [5, 14]: 7 ± 0.2 µM

O=C(O)[C@@H](O)Cc1ccc(O)c([N+](=O)[O-])c1 [O2N-HPLA, (S)-3-(4-hydroxy-3-nitrophenyl)lactic acid]
inhibition of trypsin catalysis ([2]; ligand at twice its Kd value): no more than 25%
fold increase in t1/2 [3]: 2.1
ability to oxidize reduced IYD (FMNhq) [11]: capable of oxidizing FMNhq to regenerate the initial FMNox spectrum
Kd [5]: 180 ± 4 µM

NCCc1ccc(O)c([N+](=O)[O-])c1 [O2N-tyramine]
fold increase in t1/2 [3]: 2.7
ability to oxidize reduced IYD (FMNhq) [11]: capable of oxidizing FMNhq to regenerate the initial FMNox spectrum
weakening of binding relative to O2N-Tyr ([5]; IYD with FMNox): 70 fold
Kd [5, 14]: 280 ± 10 µM

NC(=O)[C@@H](N)Cc1ccc(O)c([N+](=O)[O-])c1 [O2N-tyrosinamide]
inhibition of trypsin [2]: not the consequence of a general inhibition of trypsin
fold increase in t1/2 [3]: 3.0
ability to oxidize reduced IYD (FMNhq) [11]: capable of oxidizing FMNhq to regenerate the initial FMNox spectrum
Kd [5, 14]: 2.4 ± 0.1 µM

B1: IYD from Haliscomenobacter hydrossis (Haliscomenobacter hydrossis DSM 1100) (protein)
chain: T3 sequence (F4KU78 1-222)
Km (Catalytic deiodination [12]): 7900 ± 4000 µM
kcat (Catalytic deiodination [12]): 0.027 ± 0.01 s⁻¹
kcat/Km (Catalytic deiodination [12]): 3.4 ± 1 M⁻¹ s⁻¹
Km (Catalytic deiodination [13]): 270 ± 30 µM
kcat (Catalytic deiodination [13]): 0.013 ± 0.001 s⁻¹
kcat/Km (Catalytic deiodination [13]): 47 ± 5 M⁻¹ s⁻¹

Source: publication PMC11408085 (Biochemistry, 2024)
